Results published in ChEMBL document CHEMBL4689842, “EUbOPEN Chemogenomics Library wave 1” (2021).
Several values for one entry are separate records, joined by “and”; a condition that tells them apart may be missing. Equal values may be shown once.

Test system: U2OS
Experiment: Multiplex assay against U2OS
Format: toxicity, cell-based
Conditions: human
Method in brief: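 Compound was added to live cells that had been stained at seeding with Hoechst33342, BioTracker Green Microtubule Cytoskeleton Dye, MitoTracker Red and Annexin V Alexa Fluor 680, and imaging followed on a CQ1 microscope at 37°C and 5% CO2. CellPathfinder machine-learning gating divided cells into Hoechst high-intensity objects or normal cells, normal cells into healthy, pyknosed or fragmented nuclei, and pyknosed cells into mitotic or apoptotic. Tubulin, mitochondrial-mass and membrane-permeability phenotypes are per cents of healthy-nucleus cells.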

[1] = 12 h, 1 µM, compound concentration 1 uM, replicate 1
[2] = 12 h, 1 µM, compound concentration 1 uM, replicate 2
[3] = 12 h, 10 µM, compound concentration 10 uM, replicate 1
[4] = 12 h, 10 µM, compound concentration 10 uM, replicate 2
[5] = 24 h, 1 µM, compound concentration 1 uM, replicate 1
[6] = 24 h, 1 µM, compound concentration 1 uM, replicate 2
[7] = 24 h, 10 µM, compound concentration 10 uM, replicate 1
[8] = 24 h, 10 µM, compound concentration 10 uM, replicate 2
[9] = 48 h, 1 µM, compound concentration 1 uM, replicate 1
[10] = 48 h, 1 µM, compound concentration 1 uM, replicate 2
[11] = 48 h, 10 µM, compound concentration 10 uM, replicate 1
[12] = 48 h, 10 µM, compound concentration 10 uM, replicate 2

CC(C)c1noc(N2CCC(COc3ccc(-c4ccc(S(C)(=O)=O)cc4)nc3)CC2)n1 [GSK-1292263]
Population Apoptotic (%) [1]: 58% | Population Fragmented Nuclei (%) [1]: 25% | Population Healthy Nuclei (%) [1]: 64% | Population Hoechst High Intensity Objects (%) [1]: 17% | Population Membrane Permeable-Phenotype (%) [1]: 5% | Population Mitochondria Different-Phenotype (%) [1]: 10% | Population Mitotic Cells (%) [1]: 41% | Population Normal (%) [1]: 82% | Population Pyknosed Nuclei (%) [1]: 10% | Population Tubulin-Different-Phenotype (%) [1]: 10% | Total Cell Count [1]: 304 | Population Apoptotic (%) [2]: 50% | Population Fragmented Nuclei (%) [2]: 12% | Population Healthy Nuclei (%) [2]: 85% | Population Hoechst High Intensity Objects (%) [2]: 2% | Population Membrane Permeable-Phenotype (%) [2]: 3% | Population Mitochondria Different-Phenotype (%) [2]: 4% | Population Mitotic Cells (%) [2]: 50% | Population Normal (%) [2]: 97% | Population Pyknosed Nuclei (%) [2]: 2% | Population Tubulin-Different-Phenotype (%) [2]: 9% | Total Cell Count [2]: 89 | Population Apoptotic (%) [3]: 54% | Population Fragmented Nuclei (%) [3]: 16% | Population Healthy Nuclei (%) [3]: 67% | Population Hoechst High Intensity Objects (%) [3]: 7% | Population Membrane Permeable-Phenotype (%) [3]: 12% | Population Mitochondria Different-Phenotype (%) [3]: 18% | Population Mitotic Cells (%) [3]: 45% | Population Normal (%) [3]: 92% | Population Pyknosed Nuclei (%) [3]: 15% | Population Tubulin-Different-Phenotype (%) [3]: 33% | Total Cell Count [3]: 141 | Population Apoptotic (%) [4]: 42% | Population Fragmented Nuclei (%) [4]: 5% | Population Healthy Nuclei (%) [4]: 83% | Population Hoechst High Intensity Objects (%) [4]: 5% | Population Membrane Permeable-Phenotype (%) [4]: 3% | Population Mitochondria Different-Phenotype (%) [4]: 10% | Population Mitotic Cells (%) [4]: 57% | Population Normal (%) [4]: 94% | Population Pyknosed Nuclei (%) [4]: 10% | Population Tubulin-Different-Phenotype (%) [4]: 15% | Total Cell Count [4]: 76 | Population Apoptotic (%) [5]: 50% | Population Fragmented Nuclei (%) [5]: 17% | Population Healthy Nuclei (%) [5]: 73% | Population Hoechst High Intensity Objects (%) [5]: 15% | Population Membrane Permeable-Phenotype (%) [5]: 5% | Population Mitochondria Different-Phenotype (%) [5]: 11% | Population Mitotic Cells (%) [5]: 50% | Population Normal (%) [5]: 84% | Population Pyknosed Nuclei (%) [5]: 8% | Population Tubulin-Different-Phenotype (%) [5]: 5% | Total Cell Count [5]: 334 | Population Apoptotic (%) [6]: 0% | Population Fragmented Nuclei (%) [6]: 14% | Population Healthy Nuclei (%) [6]: 83% | Population Hoechst High Intensity Objects (%) [6]: 2% | Population Membrane Permeable-Phenotype (%) [6]: 2% | Population Mitochondria Different-Phenotype (%) [6]: 10% | Population Mitotic Cells (%) [6]: 100% | Population Normal (%) [6]: 97% | Population Pyknosed Nuclei (%) [6]: 2% | Population Tubulin-Different-Phenotype (%) [6]: 13% | Total Cell Count [6]: 103 | Population Apoptotic (%) [7]: 40% | Population Fragmented Nuclei (%) [7]: 20% | Population Healthy Nuclei (%) [7]: 67% | Population Hoechst High Intensity Objects (%) [7]: 7% | Population Membrane Permeable-Phenotype (%) [7]: 9% | Population Mitochondria Different-Phenotype (%) [7]: 14% | Population Mitotic Cells (%) [7]: 60% | Population Normal (%) [7]: 92% | Population Pyknosed Nuclei (%) [7]: 12% | Population Tubulin-Different-Phenotype (%) [7]: 14% | Total Cell Count [7]: 168 | Population Apoptotic (%) [8]: 36% | Population Fragmented Nuclei (%) [8]: 7% | Population Healthy Nuclei (%) [8]: 79% | Population Hoechst High Intensity Objects (%) [8]: 4% | Population Membrane Permeable-Phenotype (%) [8]: 7% | Population Mitochondria Different-Phenotype (%) [8]: 12% | Population Mitotic Cells (%) [8]: 63% | Population Normal (%) [8]: 95% | Population Pyknosed Nuclei (%) [8]: 13% | Population Tubulin-Different-Phenotype (%) [8]: 7% | Total Cell Count [8]: 91 | Population Apoptotic (%) [9]: 42% | Population Healthy Nuclei (%) [9]: 79% | Population Hoechst High Intensity Objects (%) [9]: 9% | Population Membrane Permeable-Phenotype (%) [9]: 2% | Population Mitochondria Different-Phenotype (%) [9]: 12% | Population Mitotic Cells (%) [9]: 57% | Population Normal (%) [9]: 90% | Population Pyknosed Nuclei (%) [9]: 9% | Population Tubulin-Different-Phenotype (%) [9]: 8% | Total Cell Count [9]: 406 | Population Apoptotic (%) [10]: 25% | Population Fragmented Nuclei (%) [10]: 11% | Population Healthy Nuclei (%) [10]: 85% | Population Hoechst High Intensity Objects (%) [10]: 0% | Population Membrane Permeable-Phenotype (%) [10]: 4% | Population Mitochondria Different-Phenotype (%) [10]: 13% | Population Mitotic Cells (%) [10]: 75% | Population Normal (%) [10]: 100% | Population Pyknosed Nuclei (%) [10]: 3% | Population Tubulin-Different-Phenotype (%) [10]: 12% | Total Cell Count [10]: 136 | Population Apoptotic (%) [11]: 60% | Population Fragmented Nuclei (%) [11]: 14% | Population Healthy Nuclei (%) [11]: 76% | Population Hoechst High Intensity Objects (%) [11]: 8% | Population Mitotic Cells (%) [11]: 40% | Population Normal (%) [11]: 91% | Population Pyknosed Nuclei (%) [11]: 9% | Population Tubulin-Different-Phenotype (%) [11]: 9% | Total Cell Count [11]: 231 | Population Apoptotic (%) [12]: 23% | Population Fragmented Nuclei (%) [12]: 5% | Population Healthy Nuclei (%) [12]: 80% | Population Hoechst High Intensity Objects (%) [12]: 2% | Population Membrane Permeable-Phenotype (%) [12]: 6% | Population Mitochondria Different-Phenotype (%) [12]: 13% | Population Mitotic Cells (%) [12]: 76% | Population Normal (%) [12]: 97% | Population Pyknosed Nuclei (%) [12]: 14% | Population Tubulin-Different-Phenotype (%) [12]: 7% | Total Cell Count [12]: 130

CN(c1ccccc1CNc1nc(Nc2ccc3c(c2)CC(=O)N3)ncc1C(F)(F)F)S(C)(=O)=O
Population Apoptotic (%) [3]: 40% and 75% | Population Healthy Nuclei (%) [3]: 44% and 89% | Population Hoechst High Intensity Objects (%) [3]: 7% and 4% | Population Mitochondria Different-Phenotype (%) [3]: 30% and 26% | Population Mitotic Cells (%) [3]: 59% and 25% | Population Normal (%) [3]: 92% and 95% | Population Tubulin-Different-Phenotype (%) [3]: 72% and 24% | Total Cell Count [3]: 122 and 100 | Population Apoptotic (%) [4]: 91% and 33% | Population Fragmented Nuclei (%) [4]: 23% and 11% | Population Healthy Nuclei (%) [4]: 59% and 85% | Population Hoechst High Intensity Objects (%) [4]: 17% and 6% | Population Membrane Permeable-Phenotype (%) [4]: 27% and 12% | Population Mitochondria Different-Phenotype (%) [4]: 37% and 32% | Population Normal (%) [4]: 82% and 93% | Population Tubulin-Different-Phenotype (%) [4]: 55% and 32% | Total Cell Count [4]: 116 and 91 | Population Fragmented Nuclei (%) [7]: 16% | Population Healthy Nuclei (%) [7]: 56% and 83% | Population Mitochondria Different-Phenotype (%) [7]: 57% and 45% | Population Normal (%) [7]: 81% and 96% | Population Tubulin-Different-Phenotype (%) [7]: 72% and 37% | Total Cell Count [7]: 125 and 100 | Population Apoptotic (%) [8]: 59% and 30% | Population Fragmented Nuclei (%) [8]: 13% and 10% | Population Healthy Nuclei (%) [8]: 53% and 78% | Population Hoechst High Intensity Objects (%) [8]: 19% and 8% | Population Mitochondria Different-Phenotype (%) [8]: 51% and 52% | Population Mitotic Cells (%) [8]: 40% and 69% | Population Normal (%) [8]: 80% and 91% | Population Tubulin-Different-Phenotype (%) [8]: 48% and 38% | Total Cell Count [8]: 130 and 91
